Assay results reported in ChEMBL document CHEMBL2424551, “Synthesis, in vitro evaluation and molecular modelling of naphthalimide analogue as anticancer agents” (2013).
The source made the active and inactive calls. The calls are words filed in the database; no cut-off is given here.

Experiments:
Format in all cases: functional
[1] = Growth inhibition of human HCC2998 cells at 10 uM after 48 hrs by SRB assay; details: HCC 2998, 48 h, read-out: GI
Method in brief: (§1)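 Cells grown in RPMI 1640 with 5% FBS and 2 mM L-glutamine, plated at 5000–40,000 cells/well by doubling time and preincubated 24 h (37 °C, 5% CO2); a time-zero plate is TCA-fixed. Single dose added, then 48 h incubation. Fixed with cold TCA, stained with 0.4% SRB, dye solubilized in 10 mM Tris base, absorbance at 515 nm; percent growth vs time-zero and untreated control.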

[2] = system: HT-29; assay: Growth inhibition of human HT-29 cells at 10 uM after 48 hrs by SRB assay; details: HT-29, 48 h, read-out: GI; method in brief: as §1
[3] = system: OVCAR-4; assay: Growth inhibition of human OVCAR4 cells at 10 uM after 48 hrs by SRB assay; details: OVCAR-4, 48 h, read-out: GI; method in brief: as §1
[4] = Cytotoxicity against human CNS cancer cells after 48 hrs by SRB assay; details: Cancer cell lines
Method in brief: (§2)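 Five-concentration screen (10-fold or ½-log serial dilutions) on the 60-line panel. Cells grown in RPMI 1640 with 5% FBS and 2 mM L-glutamine, plated at 5000–40,000/well by doubling time, preincubated 24 h at 37 °C, 5% CO2, then exposed 48 h. Time-zero plates TCA-fixed. SRB stain, Tris-solubilized, A515. GI50, TGI and LC50 derived from Tz, C and Ti.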

[5] = system: COLO 205; assay: Growth inhibition of human COLO205 cells at 10 uM after 48 hrs by SRB assay; details: COLO 205, 48 h, read-out: GI; method in brief: as §1
[6] = system: SF-539; assay: Growth inhibition of human SF539 cells at 10 uM after 48 hrs by SRB assay; details: SF-539, 48 h, read-out: GI; method in brief: as §1
[7] = system: SF-268; assay: Growth inhibition of human SF268 cells at 10 uM after 48 hrs by SRB assay; details: SF-268, 48 h, read-out: GI; method in brief: as §1
[8] = Cytotoxicity against human prostate cancer cells after 48 hrs by SRB assay; details: Cancer cell lines; method in brief: as §2
[9] = system: SK-MEL-28; assay: Growth inhibition of human SK-MEL-28 cells at 10 uM after 48 hrs by SRB assay; details: SK-MEL-28, 48 h, read-out: GI; method in brief: as §1
[10] = system: M14; assay: Growth inhibition of human M14 cells at 10 uM after 48 hrs by SRB assay; details: M14, 48 h, read-out: GI; method in brief: as §1
[11] = system: SNB-19; assay: Growth inhibition of human SNB19 cells at 10 uM after 48 hrs by SRB assay; details: SNB-19, 48 h, read-out: GI
Method in brief: (§3)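 NCI 60-cell-line screen with a single 10 µM dose. Cells are grown in RPMI 1640 with 5% FBS and 2 mM L-glutamine, plated at 5000–40,000 cells/well according to doubling time, and preincubated 24 h at 37 °C, 5% CO2; time-zero plates are TCA-fixed at that point. Drug exposure is 48 h. Adherent cells are fixed with cold TCA, stained with 0.4% SRB in 1% acetic acid and read at 515 nm. Percent growth is calculated relative to time-zero and untreated controls and reported as GI%.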

[12] = system: UACC-257; assay: Growth inhibition of human UACC257 cells at 10 uM after 48 hrs by SRB assay; details: UACC-257, 48 h, read-out: GI; method in brief: as §3
[13] = Cytotoxicity against human colon cancer cells after 48 hrs by SRB assay; details: Cancer cell lines; method in brief: as §2
[14] = system: OVCAR-3; assay: Growth inhibition of human OVCAR3 cells at 10 uM after 48 hrs by SRB assay; details: OVCAR-3, 48 h, read-out: GI; method in brief: as §1
[15] = system: SR; assay: Growth inhibition of human SR cells at 10 uM after 48 hrs by SRB assay; details: read-out: GI; method in brief: as §3
[16] = system: A549; assay: Growth inhibition of human A549 cells at 10 uM after 48 hrs by SRB assay; details: A549, 48 h, read-out: GI; method in brief: as §1
[17] = system: MCF7; assay: Growth inhibition of human MCF7 cells at 10 uM after 48 hrs by SRB assay; details: MCF7, 48 h, read-out: GI; method in brief: as §1
[18] = system: LOX IMVI; assay: Growth inhibition of human LOXIMVI cells at 10 uM after 48 hrs by SRB assay; details: read-out: GI; method in brief: as §1
[19] = system: IGROV-1; assay: Growth inhibition of human IGROV1 cells at 10 uM after 48 hrs by SRB assay; details: IGROV-1, 48 h, read-out: GI; method in brief: as §1
[20] = Cytotoxicity against human breast cancer cells after 48 hrs by SRB assay; details: Cancer cell lines; method in brief: as §2
[21] = Cytotoxicity against human ovarian cancer cells after 48 hrs by SRB assay; details: Cancer cell lines; method in brief: as §2
[22] = Cytotoxicity against human leukemia cells after 48 hrs by SRB assay; details: Leukemia cell; method in brief: as §2
[23] = Cytotoxicity against human renal cancer cells after 48 hrs by SRB assay; details: Cancer cell lines; method in brief: as §2
[24] = system: Malme-3M; assay: Growth inhibition of human MALME-3M cells at 10 uM after 48 hrs by SRB assay; details: read-out: GI; method in brief: as §1
[25] = system: MOLT-4; assay: Growth inhibition of human MOLT4 cells at 10 uM after 48 hrs by SRB assay; method in brief: as §1
[26] = system: A498; assay: Growth inhibition of human A498 cells at 10 uM after 48 hrs by SRB assay; details: A498, 48 h, read-out: GI; method in brief: as §1
[27] = system: SK-MEL-2; assay: Growth inhibition of human SK-MEL-2 cells at 10 uM after 48 hrs by SRB assay; details: SK-MEL-2, 48 h, read-out: GI; method in brief: as §1
[28] = system: UO-31; assay: Growth inhibition of human UO31 cells at 10 uM after 48 hrs by SRB assay; details: UO-31, 48 h, read-out: GI; method in brief: as §3
[29] = system: TK-10; assay: Growth inhibition of human TK10 cells at 10 uM after 48 hrs by SRB assay; details: TK-10, 48 h, read-out: GI; method in brief: as §3
[30] = system: OVCAR-8; assay: Growth inhibition of human OVCAR8 cells at 10 uM after 48 hrs by SRB assay; details: OVCAR-8, 48 h, read-out: GI; method in brief: as §1
[31] = system: RXF 393; assay: Growth inhibition of human RXF393 cells at 10 uM after 48 hrs by SRB assay; details: RXF 393, 48 h, read-out: GI; method in brief: as §1
[32] = Cytotoxicity against human melanoma cells after 48 hrs by SRB assay; details: Melanoma cell; method in brief: as §2
[33] = system: Hs-578T; assay: Growth inhibition of human Hs578T cells at 10 uM after 48 hrs by SRB assay; details: read-out: GI; method in brief: as §1
[34] = Cytotoxicity against human non-small cell lung cancer cells after 48 hrs by SRB assay; details: Cancer cell lines; method in brief: as §2
[35] = Growth inhibition of human EKVX cells at 10 uM after 48 hrs by SRB assay; details: read-out: GI; method in brief: as §1
[36] = read-out: LC50 (the source's name)

## Nc1ccc(Sc2ccc3c4c2cccc4c(=O)n2c4ccccc4nc32)cc1
[1]
  inhibition of growth at 10 µM: < 20%
[2]
  inhibition of growth at 10 µM: 33.3%
[3]
  inhibition of growth at 10 µM: 26%
[4]
  GI50: 4.09 µM
  TGI: 45.4 µM
[4]; [36]
  CC50: 94 µM
[5]
  inhibition of growth at 10 µM: 49.2%
[6]
  inhibition of growth at 10 µM: 51.5%
[7]
  inhibition of growth at 10 µM: 40.6%
[8]
  GI50: 3.23 µM
  TGI: 17.9 µM
[9]
  inhibition of growth at 10 µM: 26.3%
[10]
  inhibition of growth at 10 µM: 54.6%
[11]
  inhibition of growth at 10 µM: 53.7%
[12]
  inhibition of growth at 10 µM: 29%
[13]
  GI50: 6.58 µM
  TGI: 60.8 µM
[13]; [36]
  CC50: 98.8 µM
[14]
  inhibition of growth at 10 µM: 22.2%
[15]
  inhibition of growth at 10 µM: 83.9%
[16]
  inhibition of growth at 10 µM: 79.4%
[17]
  inhibition of growth at 10 µM: 76.4%
[18]
  inhibition of growth at 10 µM: 70.8%
[19]
  inhibition of growth at 10 µM: 65.5%
[20]
  GI50: 5.2 µM
  TGI: 46 µM
[20]; [36]
  CC50: > 100 µM
[21]
  GI50: 6.97 µM
  TGI: 37.4 µM
[21]; [36]
  CC50: 97.9 µM
[22]
  GI50: 2.9 µM
  TGI: 44.5 µM
[22]; [36]
  CC50: > 100 µM
[23]
  GI50: 3.3 µM
  TGI: 15.4 µM
[23]; [36]
  CC50: 88.9 µM
[24]
  inhibition of growth at 10 µM: 66%
[25]
  growth inhibition (GI): Active
[26]
  inhibition of growth at 10 µM: 41.2%
[27]
  inhibition of growth at 10 µM: < 20%
[28]
  inhibition of growth at 10 µM: 90.7%
[29]
  inhibition of growth at 10 µM: 21.4%
[30]
  inhibition of growth at 10 µM: 50%
[31]
  inhibition of growth at 10 µM: 27.4%
[32]
  GI50: 6.93 µM
  LC50: 83.9 µM
  TGI: 35.1 µM
[33]
  inhibition of growth at 10 µM: 40.4%
[34]
  GI50: 3.94 µM
  TGI: 32.5 µM

## O=c1c2cccc3c(N4CCCC4)ccc(c32)c2nc3ccccc3n12
[1]
  inhibition of growth at 10 µM: 29.6%
[2]
  inhibition of growth at 10 µM: 22.2%
[3]
  inhibition of growth at 10 µM: 21.2%
[5]
  inhibition of growth at 10 µM: 36.4%
[6]
  inhibition of growth at 10 µM: < 20%
[7]
  inhibition of growth at 10 µM: < 20%
[9]
  inhibition of growth at 10 µM: < 20%
[10]
  inhibition of growth at 10 µM: < 20%
[11]
  inhibition of growth at 10 µM: 24%
[12]
  inhibition of growth at 10 µM: < 20%
[14]
  inhibition of growth at 10 µM: < 20%
[15]
  inhibition of growth at 10 µM: 79.8%
[16]
  inhibition of growth at 10 µM: 67.4%
[17]
  inhibition of growth at 10 µM: 50%
[18]
  inhibition of growth at 10 µM: 48.3%
[19]
  inhibition of growth at 10 µM: 42.9%
[35]
  inhibition of growth at 10 µM: 24.1%
[24]
  inhibition of growth at 10 µM: 29.6%
[25]; MOLT-4, 48 h, read-out: GI
  inhibition of growth at 10 µM: 97.4%
[26]
  inhibition of growth at 10 µM: 62%
[27]
  inhibition of growth at 10 µM: < 20%
[28]
  inhibition of growth at 10 µM: 43.8%
[29]
  inhibition of growth at 10 µM: < 20%
[30]
  inhibition of growth at 10 µM: 34%
[31]
  inhibition of growth at 10 µM: < 20%
[33]
  inhibition of growth at 10 µM: 32.8%
